This assay deals with T. cruzi CAI/72 in J774, trypomastigote emergence, microscopy. Briefly: cidal versus static activity against T. cruzi amastigotes, late-stage follow-up, mechanism study, imaging, CAI/72 strain, J774 macrophages, dry powder, set 2 (AID 652278). To be noted: active compounds read high. The method in brief:
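Read-out: Linear-fit slope of emergence day against compound concentration; Assay system: J774 macrophages, 9000 rad-arrested, infected with T. cruzi CAI/72; Technique: daily microscopic scoring of emerging trypomastigotes.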
For the compound `CN(C)C(=O)c1cccc(-c2ccc([C@H]3[C@H](CO)N4CCCCN(C(=O)C5CCC5)C[C@@H]34)cc2)c1`, the slope of emergence day vs concentration is 1.89.
As for `CC(C)N1C[C@@H](CN(C)CCc2ccc(Cl)cc2)Oc2c(NC(=O)c3ccncc3)cccc2C1=O`, the figure is 5; as for `CC(C)N1C[C@@H](CN(C)CCc2ccc(Cl)c(Cl)c2)Oc2c(NC(=O)c3ccncc3)cccc2C1=O`, 5.
Under `CC(C)N1C[C@H](CN(C)Cc2ccc(Cl)cc2)Oc2c(NC(=O)c3ccncc3)cccc2C1=O` stands 5; under `CN(C)CC#Cc1cccc(-c2nc(C(=O)NCc3ccc4c(c3)OCO4)cc3c2[C@@H](CCO)N(S(=O)C(C)(C)C)C3)c1` (stereo partly specified), 2.02.
As for `CN(C)CC#Cc1cccc(-c2nc(C(=O)N[C@@H]3CCN(Cc4ccccc4)C3)cc3c2[C@@H](CCO)N(S(=O)C(C)(C)C)C3)c1` (stereo partly specified), the figure is 1.89; as for `CC(C)N1C[C@@H](CN(C)Cc2ccc(Cl)cc2)Oc2c(C(=O)Nc3ccncc3)cccc2C1=O`, 5; as for `CC(C)N1C[C@@H](CN(C)Cc2ccc(Oc3ccccc3)cc2)Oc2c(NC(=O)c3ccncc3)cccc2C1=O`, 5.
As for `CC(C)N1C[C@@H](CN(C)Cc2ccc(Cl)cc2)Oc2c(NC(=O)c3ccncc3)cc(F)cc2C1=O`, the slope of emergence day vs concentration is 5.
Under `CC(C)N1C[C@@H](CN(C)Cc2ccc(Cl)cc2)Oc2c(NC(=O)c3ccncc3)cccc2C1=O` stands 5; under `CC(C)N1C[C@@H](CN(C)Cc2ccc(Cl)c(Cl)c2)Oc2c(NC(=O)c3ccncc3)cccc2C1=O`, 5.

Values taken from PubChem BioAssay AID652278 (Broad Institute, 2013).
